# Measurements collected from several papers.
# CYP3A7: Cytochrome P450 3A7 (CYP3A7, Homo sapiens, UniProt P24462)
Structure (SMILES),tested on,assay,system,setting,quantity,result
O=C(O)C(F)(F)C(F)(F)C(F)(F)C(F)(F)C(F)(F)C(F)(F)C(F)(F)F,CYP3A7,"enzyme activity, inhibitor",,"100 µM, pH 7.4",inhibition,35.8%
Cc1ncc2n1-c1ccc(Cl)cc1C(c1ccccc1F)=NC2,,metabolic stability,"CD-1 mouse, hepatocytes","1 µM, 4 h",compound remaining,0.3%
COC(=O)N[C@H](C(=O)NN(CC[C@]1(Cc2ccccc2)C(=O)N([C@H]2c3ccccc3C[C@H]2O)C[C@@H]1O)Cc1ccc(Br)cc1)C(C)(C)C,MT4,"cell growth or viability, XTT",,5 days,CC50,> 50 µM
CCCC/C=C/C=C/CC(=O)O[C@@]12[C@H](OC(=O)c3ccccc3)[C@@H](C)[C@@]3(O)[C@@H](C=C(CO)C[C@]4(O)C(=O)C(C)=C[C@@H]34)[C@@H]1C2(C)C,MT4,"cell growth or viability, ATP luminescence",,,CC50,> 7 µM
CC[C@H](C)[C@H]1C(=O)N2CCC[C@H]2C(=O)O[C@H](C(C)(C)C)C[C@@H](C)C[C@H](O)C(C)(C)C2=N[C@@H](CCC(=O)N[C@@H](Cc3ccc(OC)cc3)C(=O)N(C)[C@@H](C)C(=O)N1C)CS2,,metabolic stability,"female CD-1 mouse, liver microsomes","1 µM, 0 h, pH 7.4",compound remaining,100%
C=C(C)[C@@]12O[C@@]3(c4ccccc4)O[C@@H]1[C@@H]1[C@@H]4O[C@]4(CO)[C@@H](O)[C@]4(O)C(=O)C(C)=C[C@H]4[C@@]1(O3)[C@H](C)[C@H]2OC(=O)/C=C/C=C/C=C/CCC,MT4,"cell growth or viability, ATP luminescence",,96 h,IC50,> 0.034 µM
Cc1ncc2n1-c1ccc(Cl)cc1C(c1ccccc1F)=NC2,,metabolic stability,"male CD-1 mouse, liver microsomes","1 µM, 30 min",compound remaining,< 7%
C=C(C)[C@@]1(O)[C@H](OC(=O)/C=C/C=C/CCCCC)[C@@H]2[C@@H]3O[C@]3(CO)[C@@H](O)[C@]3(O)C(=O)C(C)=C[C@H]3[C@@]2(O)[C@H](C)[C@H]1OC(=O)/C=C/c1ccccc1,MT4,"cell growth or viability, ATP luminescence",,96 h,IC50,> 0.034 µM
O=S(=O)(O)C(F)(F)C(F)(F)C(F)(F)C(F)(F)C(F)(F)C(F)(F)F,CYP3A7,"enzyme activity, inhibitor",,"10 µM, pH 7.4",inhibition,29.1%
C=C(C)[C@@]12O[C@@]3(/C=C/C=C/CCCCC)O[C@@H]1[C@@H]1[C@@H]4O[C@]4(CO)[C@@H](O)[C@]4(O)C(=O)C(C)=C[C@H]4[C@@]1(O3)[C@H](C)[C@H]2OC(=O)c1ccccc1,MT4,"cell growth or viability, ATP luminescence",,96 h,IC50,> 0.034 µM
COC(=O)N[C@H](C(=O)NN(CC[C@@]1(Cc2ccccc2)C(=O)N([C@H]2c3ccccc3C[C@H]2O)C[C@@H]1O)Cc1ccc(-c2ccncc2)cc1)C(C)(C)C,MT4,"cell growth or viability, XTT",,5 days,CC50,> 50 µM
C=C(C)[C@@]12O[C@@]3(/C=C/C=C/C=C/CCC)O[C@@H]1[C@@H]1[C@@H]4O[C@]4(CO)[C@@H](O)[C@]4(O)C(=O)C(C)=C[C@H]4[C@@]1(O3)[C@H](C)[C@H]2OC(=O)/C=C/c1ccccc1,MT4,"cell growth or viability, ATP luminescence",,96 h,IC50,> 0.034 µM
CCCC/C=C/C=C/CC(=O)O[C@@]12[C@H](OC(=O)c3ccccc3)[C@@H](C)[C@]3(O)[C@@H]4C=C(C)C(=O)[C@@]4(O)[C@H](O)C(CO)=C[C@H]3[C@@H]1C2(C)C,MT4,"cell growth or viability, ATP luminescence",,,CC50,> 7 µM
